Assay outcomes (PubChem BioAssay)
Compounds with a hit are over-represented: about 3.7% of the library has one in this group of screens.
KCNQ1 pot = human KCNQ1 channel potentiation or activation; P51787; CHO-K1 KCNQ1, thallium flux FluxOR fluorescence; hits give high values; B-score at 10 µM; 310,000 compounds, 0.35% hits; AID 2648;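 active = fluorescence ratio B-score, a plate-corrected score, at least three library SD, with initial intensity B-score within 5 SD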
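assay system = CHO-K1 cells stably expressing KCNQ1 | medium = assay buffer, equal DMSO in all wells | timing = 37 °C overnight plating, 90-min dark dye load, 20-min compound pretreatment | measured by = kinetic FluxOR thallium fluorescence, 10-s 1-Hz baseline, 110-s post-stimulus read | measure = fluorescence change relative to baseline, converted to B score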
Kir21 inh = blocks the mouse Kir2.1 inward-rectifier potassium channel | HEK293-Kir2.1, FluxOR thallium flux fluorescence; hits give low values | B-score at 10 µM | 310,000 compounds, 0.85% hits | AID 1672;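 active = fluorescence ratio B-score at or below minus 3 SD of library scores, with starting-brightness B-score within 2 SD, cut at about -4.2 in these data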;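 also: channel flux triggered by added potassium and thallium sulfate stimulus; B-score of peak minus minimum fluorescence over baseline after thallium stimulus; more negative B-score means stronger Kir2.1 block with less thallium influx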
Target sequence (P35561 whole entry, looked up): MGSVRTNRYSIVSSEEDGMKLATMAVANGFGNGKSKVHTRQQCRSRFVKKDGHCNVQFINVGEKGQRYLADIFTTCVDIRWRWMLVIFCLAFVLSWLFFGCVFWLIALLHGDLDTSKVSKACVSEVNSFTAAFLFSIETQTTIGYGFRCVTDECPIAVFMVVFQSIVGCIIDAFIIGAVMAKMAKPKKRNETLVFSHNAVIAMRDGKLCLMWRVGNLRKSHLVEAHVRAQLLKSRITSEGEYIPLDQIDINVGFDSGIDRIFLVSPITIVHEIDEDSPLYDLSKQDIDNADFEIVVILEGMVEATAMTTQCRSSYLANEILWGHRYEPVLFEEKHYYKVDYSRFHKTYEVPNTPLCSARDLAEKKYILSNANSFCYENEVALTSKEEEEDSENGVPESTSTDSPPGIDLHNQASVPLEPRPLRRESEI
KCNK9 inh = human KCNK9 channel inhibition | Q9NPC2 | HEK293 KCNK9, FluxOR thallium flux fluorescence; hits give low values | B-score at 10 µM | 310,000 compounds, 1.2% hits | AID 488922;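 active = ratio B-score over 3 SD below the library mean, with starting fluorescence within 5 SD of its mean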;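 also: negative B-score means less thallium flux so channel inhibition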
hERG rescue = shields human hERG channel from block by proarrhythmic agents; Q12809; CHO-hERG, FluxOR thallium flux, dofetilide IC70 present; activation (rescue from dofetilide block), less the hit threshold, % at 10 µM; 310,000 compounds, 0.51% hits; AID 1511;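 active = activation above the mean of controls blocked by dofetilide plus 5 SD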;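 also: thallium influx through hERG after potassium depolarization seen as dye fluorescence rise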
KCNK3 inh = human KCNK3 channel inhibition, primary screen. O14649. CHO-KCNK3 thallium flux, FluxOR fluorescence; hits give low values. B-score at 10 µM. 340,000 compounds, 0.84% hits. AID 602410;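 active = B-score under library mean minus 4 SD, starting fluorescence ratio at most library mean plus 5 SD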;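 also: more negative B-score means stronger inhibition of thallium flux through KCNK3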
KCNQ1 inh = human KCNQ1 channel inhibition; CHO-K1 KCNQ1, FluxOR thallium flux fluorescence; hits give high values; B-score at 10 µM; AID 2642; 310,000 compounds, 1.3% hits;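 active = compounds whose thallium flux B-score, printed positive for inhibition, exceeds three library SD while starting fluorescence stays within three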;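 also: channel opened by potassium depolarization with thallium stimulus after 20 min compound exposure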
Starred values were filed as active, the others as inactive; i = inactive; nt = not tested or not shown.

SMILES	KCNQ1 pot	Kir21 inh	KCNK9 inh	hERG rescue	KCNK3 inh	KCNQ1 inh
CC(CNC(=O)c1cc(COc2ccc3ncccc3c2)on1)c1ccccc1 (centres undefined)	i	0.72	i	-17.9	i	i
O=C(O)Cn1c(-c2ccccn2)nc2ccccc21	i	0.7	i	-5.2	i	i
Cc1cccc(CC(=O)c2c[nH]c3ccccc23)c1	i	-0.46	i	-8.0	i	i
C=CCn1c(CSc2nc3ccccc3s2)nnc1SCC(=O)NCc1ccccc1	i	-5.22*	i	-6.2	i	i
NCC(c1ccccc1)(c1ccccc1)c1ccccc1	i	-4.77*	i	-10.8	i	i
CN1c2ccccc2-c2nc3ccccc3n2C1c1ccncc1 (centres undefined)	i	0.03	i	-7.0	i	i
Cc1occc1C(=O)NNC(=S)NC(=O)COc1ccc(Cl)cc1Cl	75*	-0.99	i	61.8*	i	i
Cc1nn(C(=O)c2nn(C)cc2[N+](=O)[O-])c(C)c1Cl	i	0.88	i	-1.5	i	i
Cc1ccc(S(=O)(=O)N2C[C@@H]3[C@H]4CC[C@H](C4)[C@@H]3[C@@H](C)C2CC(=O)c2ccccc2)cc1 (some centres undefined)	nt	nt	nt	nt	i	nt
CCOc1ccc(NC(=O)c2ccc(N)cc2)cc1	11*	0.88	i	-0.6	i	i
COC1OCC(O)C(OC(=O)c2ccccc2)C1OC(=O)c1ccccc1 (centres undefined)	nt	nt	nt	nt	i	nt
CCOCCCN(C(=O)c1ccco1)C(C(=O)NC1CCCC1)c1ccc(OC)cc1 (centres undefined)	i	-1.56	i	-9.8	i	i
O=C(NC(=S)N1CCN(C/C=C/c2ccccc2)CC1)c1c(F)cccc1F	7*	0.01	i	-3.6	i	i
O=C(C1CCN(S(=O)(=O)c2cccc3cccnc23)CC1)N1CCCCC1	i	0.08	i	-6.9	i	i
Cc1nc2ccccc2n1Cc1ccccc1	i	0.58	i	2.8	i	i
CC(C)(C)C1CCc2c(sc(NC(=O)C3CC=CCC3C(=O)O)c2C#N)C1 (centres undefined)	i	0.31	i	13.7*	i	i
N#Cc1ccc(-c2ccc(OCC(=O)Nc3cccnc3)cc2)cc1	i	1.17	i	-1.9	i	i
O=S(=O)(NCc1csc(-c2ccccc2)n1)c1ccc(Cl)s1	i	-4.62*	i	-13.1	i	i
CCCCCC(=O)Nc1ccc(-c2csc(N)n2)cc1	i	1.39	i	-5.0	i	i
Cc1csc(NC(=O)c2cncc(Br)c2)n1	i	-1.9	i	-9.9	i	i
COc1ccccc1COC(=O)c1cccc(S(=O)(=O)N2CCCC2)c1	nt	nt	nt	nt	-9.56*	nt
CC1(C)CNC(=O)c2sc(NC(=O)c3ccccc3Cl)nc2C1	i	0.39	i	-9.6	i	i
CC(=O)c1ccc(OCC(C)Oc2ccc(C#N)cc2)cc1 (centres undefined)	i	3.28	i	-5.8	i	i
O=C(COC(=O)c1cc(S(=O)(=O)N2CCCC2)ccc1O)Nc1ccccc1Br	nt	nt	nt	nt	i	nt
COc1cccc2cc(-c3cn4ccc(C)cc4n3)c(=O)oc12	i	-0.11	i	-13.1	i	i
SMILES	KCNQ1 pot	Kir21 inh	KCNK9 inh	hERG rescue	KCNK3 inh	KCNQ1 inh
CCOC(=O)C(=Cc1cc(=O)c(OC)co1)C(=O)OCC	10*	-7.35*	i	-1.1	i	i
CCOC(=O)CSc1nc2ccccc2c(=O)n1CC(C)C	i	-3.02	i	-7.5	i	i
O=C(Nc1cccc(F)c1)c1cccc2c1C(=O)N(C1CCCCC1)C2	i	-0.76	-11.3*	-5.0	i	i
COc1ccccc1C(=O)Nc1onc(C)c1C#N	i	-0.56	i	6.2*	i	i
Cc1cc(/C=C\c2ccc3cc(N(C)C)ccc3[n+]2C)c(C)n1-c1ccccc1	nt	nt	nt	nt	-10.8*	nt
CCOC(=O)c1c(C)[nH]c(C)c1C(=O)CSc1nc2ccccc2c(=O)n1-c1ccc(Cl)cc1	i	0.05	i	-8.7	i	6*
COc1cc(-c2cc(C(=O)Nc3cccc(C(C)=O)c3)c3ccccc3n2)cc(OC)c1OC	i	-0.49	i	-15.3	-11.2*	i
CCC(=O)N(CCC(c1ccccc1)c1ccco1)Cc1cccs1 (centres undefined)	i	-7.41*	-13.7*	-10.6	i	i
C=CCn1c(SCc2ccccc2C#N)nnc1-c1cc(Br)ccc1O	i	-8.32*	i	-26.2	i	i
CCOC(=O)c1ccc(S(=O)(=O)NNC(=O)c2cccc(N(C)C)c2)cc1	i	0.05	i	-36.9	i	i
CCn1c2ccccc2c2cc(NC(=O)COc3ccccc3)ccc21	i	0.13	i	5.4*	i	i
COc1ccccc1C(C)NCC(=O)Nc1ccccc1C(F)(F)F (centres undefined)	i	-2.71	i	-9.1	i	i
COc1cccc(C(=O)Nc2ccc(C(=O)c3ccccc3)cc2)c1	i	1.04	-7.75*	-8.6	i	i
COc1ccc(OC)c(S(=O)(=O)NCc2cn3c(C)csc3n2)c1	i	0.56	i	-8.0	i	i
C[C@@H]1C[C@H]2[C@@H]3CCC4=CC(=O)C=C[C@]4(C)[C@@]3(Cl)[C@@H](O)C[C@]2(C)[C@@]1(OC(=O)c1ccco1)C(=O)CCl	nt	nt	nt	nt	i	nt
CC(=O)NC(CC(=O)NCc1ccncc1)c1ccccc1 (centres undefined)	i	2.37	i	-9.7	i	i
Cc1cc(NC(=O)c2cc(-c3ccncc3)nc3ccccc23)ccc1Br	nt	nt	nt	nt	-13*	nt
COc1cccc(CNS(=O)(=O)/C=C/c2ccc3c(c2)OCO3)c1	i	-2.41	i	1.4	i	i
Cc1cccc2sc(NS(=O)(=O)c3ccccc3)nc12	i	-2.47	i	-2.0	i	6*
CC(C)(C)OC(=O)N1CCC(CC2CC(c3ccccc3)=NO2)(C(=O)O)CC1 (centres undefined)	i	-0.06	i	-4.0	i	i
CC(C)(C)c1cc(C(=O)NNC(=O)c2ccc(C(F)(F)F)cc2)no1	9*	-1.67	i	-5.0	i	i
COC(=O)N1C(=O)[C@@](Cc2ccccc2)(c2ccccc2)N1C(=O)OC	i	0.67	i	5.4*	i	i
C(C#CCCCCCCCCC[n+]1ccccc1)#CCCCCCCCCC[n+]1ccccc1	i	-14.7*	i	-17.2	i	i
